Calls of active or inactive are those of the source. No cut-off for these calls is given here.
Legend:
Pseudomonas aeruginosa [1] = assay: Antibacterial activity against Pseudomonas aeruginosa assessed as bacterial growth at 10 uM incubated for 24 hrs relative to control; format: functional
Method in brief: (§1)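 P. aeruginosa overnight culture (OD595 1.0) diluted 1:20 in AB medium (pH 7.5, 1% glucose, casamino acids, arginine) with compound, in borosilicate bottles, 37 °C for 24 h without shaking. Growth taken as OD595 of the suspended culture. Attached cells washed twice with PBS, stained with 0.1% crystal violet for 10 min, dye eluted in ethanol and read at 545 nm.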

[2] = target: T1, HTH-type quorum-sensing regulator RhlR (Pseudomonas aeruginosa (strain ATCC 15692 / PAO1 / 1C / PRS 101 / LMG12228)) (UniProt P54292); assay: Antagonist activity at RhlR in Pseudomonas aeruginosa assessed as rhamnolipid production at 100 uM incubated for 24 hrs by Orcinol staining based assay relative to control; set-up: scale not given: the % may be the effect or the level left
T1 sequence (whole entry): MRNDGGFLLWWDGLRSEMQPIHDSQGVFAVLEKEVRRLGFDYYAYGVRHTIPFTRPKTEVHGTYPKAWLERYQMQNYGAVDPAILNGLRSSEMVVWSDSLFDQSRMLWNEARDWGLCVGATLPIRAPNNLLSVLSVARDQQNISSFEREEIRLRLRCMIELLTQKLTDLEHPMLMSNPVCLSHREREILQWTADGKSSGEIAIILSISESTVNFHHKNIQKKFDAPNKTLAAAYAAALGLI

[3] = target: T1, HTH-type quorum-sensing regulator RhlR (Pseudomonas aeruginosa (strain ATCC 15692 / PAO1 / 1C / PRS 101 / LMG12228)); assay: Modulation of RhlR in Pseudomonas aeruginosa assessed as reduction in biofilm formation at 10 uM incubated for 48 hrs under dynamic condition by measuring biofilm volume by 4',6-diamidino-2-phenylindole staining based confocal laser scanning microscopy
Method in brief: (§2)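 Drip-flow reactor with glass slides, fed continuously at 0.3 mL/min with AB medium containing 5% P. aeruginosa (OD595 1.0) plus compound, 37 °C for 48 h. Unattached cells removed with PBS. Volume and thickness obtained with Comstat2.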

[4] = target: T1, HTH-type quorum-sensing regulator RhlR (Pseudomonas aeruginosa (strain ATCC 15692 / PAO1 / 1C / PRS 101 / LMG12228)); assay: Antagonist activity at Pseudomonas aeruginosa RhlR expressed in Escherichia coli DH5alpha assessed as relative protein activity at 10 uM incubated for 1.5 hrs in presence of N-butyryl-L-homoserine lactone by luminescence reporter gene assay relative to control; set-up: scale not given: the % may be the effect or the level left
Method in brief: (§3)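 E. coli DH5α sdiA mutant carrying RhlR and rhlA::lacZ plasmids, at OD595 0.3 in LB. Compound given with BHL (10 µM per footnote) and 0.4% arabinose, 37 °C for 1.5 h.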

Pseudomonas aeruginosa [5] = assay: Antibacterial activity against Pseudomonas aeruginosa assessed as bacterial growth at 100 uM incubated for 24 hrs relative to control; format: functional; method in brief: as §1
[6] = target: T1, HTH-type quorum-sensing regulator RhlR (Pseudomonas aeruginosa (strain ATCC 15692 / PAO1 / 1C / PRS 101 / LMG12228)); assay: Agonist activity at Pseudomonas aeruginosa RhlR expressed in Escherichia coli DH5alpha assessed as relative protein activity at 1000 uM incubated for 1.5 hrs by luminescence reporter gene assay relative to control
[7] = target: T1, HTH-type quorum-sensing regulator RhlR (Pseudomonas aeruginosa (strain ATCC 15692 / PAO1 / 1C / PRS 101 / LMG12228)); assay: Modulation of RhlR in Pseudomonas aeruginosa assessed as biofilm formation at 100 uM incubated for 24 hrs under static condition by crystal violet staining based assay relative to control
[8] = target: T1, HTH-type quorum-sensing regulator RhlR (Pseudomonas aeruginosa (strain ATCC 15692 / PAO1 / 1C / PRS 101 / LMG12228)); assay: Antagonist activity at Pseudomonas aeruginosa RhlR expressed in Escherichia coli DH5alpha assessed as relative protein activity at 100 uM incubated for 1.5 hrs in presence of N-butyryl-L-homoserine lactone by luminescence reporter gene assay relative to control; set-up: scale not given: the % may be the effect or the level left; method in brief: as §3
[9] = target: T2, Transcriptional regulator MvfR (Pseudomonas aeruginosa PA14) (UniProt A0A072ZLE6); assay: Antagonist activity at Pseudomonas aeruginosa PqsR expressed in Escherichia coli DH5alpha at 0.1 to 10 uM incubated for 1.5 hrs by luminescence reporter gene assay
T2 sequence (whole entry): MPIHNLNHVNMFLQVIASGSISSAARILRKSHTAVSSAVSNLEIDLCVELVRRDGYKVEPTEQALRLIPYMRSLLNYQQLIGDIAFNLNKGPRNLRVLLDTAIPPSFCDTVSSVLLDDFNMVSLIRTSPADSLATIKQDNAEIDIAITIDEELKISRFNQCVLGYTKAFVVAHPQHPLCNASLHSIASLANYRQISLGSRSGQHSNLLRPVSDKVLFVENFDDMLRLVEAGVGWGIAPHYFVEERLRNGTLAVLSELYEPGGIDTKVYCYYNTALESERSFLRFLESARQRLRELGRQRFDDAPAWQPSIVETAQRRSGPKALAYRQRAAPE

Pseudomonas aeruginosa [10] = assay: Downregulation of rhlA expression in biofilm of Pseudomonas aeruginosa at 10 uM after 24 hrs by RT-qPCR analysis relative to control; format: functional
Method in brief: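 P. aeruginosa (OD595 1.0) diluted 1:20 in AB medium with compound in borosilicate bottles, 37 °C for 24 h. Total RNA extracted from biofilm cells and run by SYBR RT-qPCR with QS-gene primers. Cycling: 95 °C 10 s, then 40 cycles of 95 °C 10 s and 60 °C 10 s.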

[11] = target: T2, Transcriptional regulator MvfR (Pseudomonas aeruginosa PA14); assay: Agonist activity at Pseudomonas aeruginosa PqsR expressed in Escherichia coli DH5alpha at 0.1 to 10 uM incubated for 1.5 hrs by luminescence reporter gene assay
[12] = target: T1, HTH-type quorum-sensing regulator RhlR (Pseudomonas aeruginosa (strain ATCC 15692 / PAO1 / 1C / PRS 101 / LMG12228)); assay: Agonist activity at Pseudomonas aeruginosa RhlR expressed in Escherichia coli DH5alpha assessed as relative protein activity at 100 uM incubated for 1.5 hrs by luminescence reporter gene assay relative to control
[13] = target: T1, HTH-type quorum-sensing regulator RhlR (Pseudomonas aeruginosa (strain ATCC 15692 / PAO1 / 1C / PRS 101 / LMG12228)); assay: Antagonist activity at RhlR in Pseudomonas aeruginosa assessed as rhamnolipid production at 10 uM incubated for 24 hrs by Orcinol staining based assay relative to control; set-up: scale not given: the % may be the effect or the level left
[14] = target: T1, HTH-type quorum-sensing regulator RhlR (Pseudomonas aeruginosa (strain ATCC 15692 / PAO1 / 1C / PRS 101 / LMG12228)); assay: Modulation of RhlR in Pseudomonas aeruginosa assessed as reduction in biofilm formation at 10 uM incubated for 48 hrs under dynamic condition by measuring biofilm thickness by 4',6-diamidino-2-phenylindole staining based confocal laser scanning microscopy; method in brief: as §2
[15] = target: T1, HTH-type quorum-sensing regulator RhlR (Pseudomonas aeruginosa (strain ATCC 15692 / PAO1 / 1C / PRS 101 / LMG12228)); assay: Modulation of RhlR in Pseudomonas aeruginosa assessed as biofilm formation at 10 uM incubated for 24 hrs under static condition by crystal violet staining based assay relative to control
[16] = target: T3, Transcriptional activator protein LasR (Pseudomonas aeruginosa (strain ATCC 15692 / PAO1 / 1C / PRS 101 / LMG12228)) (UniProt P25084); assay: Agonist activity at Pseudomonas aeruginosa LasR expressed in Escherichia coli DH5alpha at 0.1 to 10 uM incubated for 1.5 hrs by luminescence reporter gene assay
T3 sequence (whole entry): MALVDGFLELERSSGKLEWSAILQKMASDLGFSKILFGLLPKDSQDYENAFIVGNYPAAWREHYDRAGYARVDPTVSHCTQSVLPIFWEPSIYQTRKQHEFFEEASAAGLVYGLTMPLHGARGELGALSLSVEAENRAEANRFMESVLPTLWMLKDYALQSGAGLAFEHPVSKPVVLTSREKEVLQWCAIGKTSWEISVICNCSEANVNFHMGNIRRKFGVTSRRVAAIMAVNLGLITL

| Activity [2] [%] | Activity [3] [um3/um2] | Activity [4] [%] | Activity [6] [%] | Activity [7] [%] | Activity [8] [%] | Activity [9] | Activity [11] | Activity [12] [%] | Activity [13] [%] | Activity [14] [µm] | Activity [15] [%] | Activity [16] | Structure (SMILES) | Activity (Pseudomonas aeruginosa [1]) [%] | Activity (Pseudomonas aeruginosa [5]) [%] | Activity (Pseudomonas aeruginosa [10]) |
| --- | --- | --- | --- | --- | --- | --- | --- | --- | --- | --- | --- | --- | --- | --- | --- | --- |
| 45 | 14.4 | 74 | 37 | 69 | 54 | inactive | inactive | 4 | 58 | 20.2 | 84 | inactive | CCCC(=O)NC1CCCC1 | 95 | 98 | 65 - 79% |
| 49 |  | 45 | 5 | 60 | 32 |  |  | 3 | 73 |  | 73 |  | CCCC(O)C#Cc1ccc(F)c(F)c1 (racemic) | 100 | 104 |  |
| 52 |  | 59 | 5 | 64 | 38 |  |  | 3 | 59 |  | 79 |  | CCC[C@H](O)C#Cc1ccc(F)c(F)c1 | 98 | 99 |  |
